Activity calls are given as the source filed them. No cut-off for these calls is given here.
What was measured:
[1] = Inhibition of Saccharomyces cerevisiae alcohol dehydrogenase measured every 5 mins for 2 hrs by spectrophotometry
Method in brief: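 Yeast ADH in a microplate. DMSO sample stocks were serially diluted in 10 mM PBS pH 7.4 and combined with ethanol (25% in PBS) and β-NAD⁺ (1.87 mM in PBS), both as added solutions. The mix was equilibrated 5 min at 24 °C, then ADH (1180 unit/L solution) was added and incubated 2 h at 24 °C. NADH was read at A340 every 5 min. IC50 was the concentration halving NADH versus the PBS control at 2 h. Run in triplicate, with disulfiram as positive control.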

[2] = system: Radical scavenging activity; test: Antioxidant activity assessed as DPPH radical scavenging activity after 30 mins by spectrophotometry; assay type: functional
Method in brief: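 Microplate DPPH assay: 30 min incubation at room temperature, then absorbance read at 517 nm. IC50 is the concentration giving a 50% drop in absorbance relative to the DPPH control solution.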

[3] = Inhibition of aldehyde dehydrogenase
[4] = Activation of aldehyde dehydrogenase

| Compound | IC50 [1] [µM] | IC50 [2] [µM] | inhibition [3] | Activity [4] |
| --- | --- | --- | --- | --- |
| Cn1c(=O)c2c(ncn2C)n(C)c1=O [CAFFEINE] | 197 | > 100 | inactive | inactive |
| O=C(O[C@@H]1Cc2c(O)cc(O)cc2O[C@@H]1c1ccc(O)c(O)c1)c1cc(O)c(O)c(O)c1 [EPICATECHIN GALLATE] | 65.5 | 1.5 | inactive | inactive |
| C[C@@H]1O[C@@H](OC[C@H]2O[C@@H](Oc3c(-c4ccc(O)c(O)c4)oc4cc(O)cc(O)c4c3=O)[C@H](OC(=O)/C=C/c3ccc(O)cc3)[C@@H](O)[C@@H]2O)[C@H](O)[C@H](O)[C@H]1O [CAMELLIQUERCETISIDE D] | 41.5 | 29.2 | inactive | inactive |
| O=c1c(O[C@@H]2O[C@H](CO)[C@H](O)[C@H](O)[C@H]2O)c(-c2ccc(O)cc2)oc2cc(O)cc(O)c12 [TRIFOLIN] | 70.3 | > 100 | inactive | inactive |
| O=C(O[C@@H]1Cc2c(O)cc(O)cc2O[C@@H]1c1ccc(O)cc1)c1cc(O)c(O)c(O)c1 | 44.3 | 2.8 | inactive | inactive |
| O=C(O[C@@H]1Cc2c(O)cc(O)cc2O[C@@H]1c1cc(O)c(O)c(O)c1)c1cc(O)c(O)c(O)c1 [EPIGALOCATECHIN GALLATE] | 42.8 | 8.3 | inactive | inactive |
| O=c1c(O[C@@H]2O[C@H](CO)[C@H](O)[C@H](O)[C@H]2O)c(-c2cc(O)c(O)c(O)c2)oc2cc(O)cc(O)c12 | 18.2 | 3.5 | inactive | inactive |
| O=c1c(O[C@@H]2O[C@H](CO)[C@@H](O)[C@H](O)[C@H]2O)c(-c2cc(O)c(O)c(O)c2)oc2cc(O)cc(O)c12 | 19.9 | 28 | inactive | inactive |
| O=C(/C=C/c1ccc(O)cc1)O[C@@H]1Cc2c(O)cc(O)cc2O[C@@H]1c1cc(O)c(O)c(O)c1 | 8 | 43.8 | inactive | inactive |
| C[C@@H]1O[C@@H](OC[C@H]2O[C@@H](Oc3c(-c4ccc(O)c(O)c4)oc4cc(O)cc(O)c4c3=O)[C@H](O)[C@@H](O)[C@H]2O)[C@H](O)[C@H](O[C@@H]2O[C@H](CO)[C@@H](O)[C@H](O)[C@H]2O)[C@H]1O | 41 | 30.1 | inactive | inactive |
| C[C@@H]1O[C@@H](OC[C@H]2O[C@@H](Oc3c(-c4ccc(O)cc4)oc4cc(O)cc(O)c4c3=O)[C@H](O)[C@@H](O)[C@@H]2O)[C@H](O)[C@H](O)[C@H]1O [NICOTIFLOROSIDE] | 40.4 | > 100 | inactive | inactive |
| COc1cc(C(=O)O[C@@H]2Cc3c(O)cc(O)cc3O[C@@H]2c2ccc(O)c(O)c2)cc(O)c1O | 44.1 | 10.8 | inactive | inactive |
| C[C@@H]1O[C@@H](OC[C@H]2O[C@@H](Oc3c(-c4ccc(O)c(O)c4)oc4cc(O)cc(O)c4c3=O)[C@H](O)[C@@H](O)[C@@H]2O)[C@H](O)[C@H](O[C@@H]2O[C@H](CO)[C@@H](O)[C@H](O)[C@H]2O)[C@H]1O | 19.7 | 7.7 | inactive | inactive |
| Oc1cc(O)c2c(c1)O[C@H](c1cc(O)c(O)c(O)c1)[C@H](O)C2 [EPIGALLOCATECHIN] | 16.5 | 16.2 | inactive | inactive |
| CCN(CC)C(=S)SSC(=S)N(CC)CC [DISULFIRAM] | 248 |  |  |  |
| C[C@@H]1O[C@@H](OC[C@H]2O[C@@H](Oc3c(-c4ccc(O)c(O)c4)oc4cc(O)cc(O)c4c3=O)[C@H](OC(=O)/C=C/c3ccc(O)cc3)[C@@H](O)[C@@H]2O)[C@H](O)[C@H](O[C@@H]2O[C@H](CO)[C@@H](O)[C@H](O)[C@H]2O)[C@H]1O [CAMELLIQUERCETISIDE B] | 13.7 | 22 | inactive | inactive |
| C[C@@H]1O[C@@H](OC[C@H]2O[C@@H](Oc3c(-c4ccc(O)c(O)c4)oc4cc(O)cc(O)c4c3=O)[C@H](OC(=O)/C=C/c3ccc(O)cc3)[C@@H](O[C@@H]3OC[C@H](O)[C@H](O)[C@H]3O)[C@@H]2O)[C@H](O)[C@H](O)[C@H]1O [CAMELLIQUERCETISIDE C] | 46.7 | 31.9 | inactive | inactive |
| O=C(/C=C\c1ccc(O)cc1)O[C@@H]1Cc2c(O)cc(O)cc2O[C@@H]1c1cc(O)c(O)c(O)c1 | 22.1 | 26.4 | inactive | inactive |
| Oc1cc(O)c2c(c1)O[C@H](c1ccc(O)c(O)c1)[C@@H](O)C2 [CIANIDANOL] | 21.1 | 4.3 | inactive | inactive |
| Cc1c(C)c2c(c(C)c1O)CC[C@@](C)(CCC[C@H](C)CCC[C@H](C)CCCC(C)C)O2 [ALPHA-TOCOPHEROL] |  | 11.4 |  |  |
| C[C@@H]1O[C@@H](OC[C@H]2O[C@@H](Oc3c(-c4ccc(O)cc4)oc4cc(O)cc(O)c4c3=O)[C@H](O)[C@@H](O)[C@H]2O)[C@H](O)[C@H](O[C@@H]2O[C@H](CO)[C@@H](O)[C@H](O)[C@H]2O)[C@H]1O | 17.6 | > 100 | inactive | inactive |
| C[C@@H]1O[C@@H](OC[C@H]2O[C@@H](Oc3c(-c4ccc(O)c(O)c4)oc4cc(O)cc(O)c4c3=O)[C@H](OC(=O)/C=C/c3ccc(O)cc3)[C@@H](O[C@@H]3OC[C@H](O)[C@H](O)[C@H]3O)[C@@H]2O)[C@H](O)[C@H](O[C@@H]2O[C@H](CO)[C@@H](O)[C@H](O)[C@H]2O)[C@H]1O [CAMELLIQUERCETISIDE A] | 17.3 | 19.8 | inactive | inactive |

— ChEMBL document CHEMBL1955735, “Tea catechins and flavonoids from the leaves of Camellia sinensis inhibit yeast alcohol dehydrogenase” (Bioorg Med Chem, 2012)
